These results are taken from ChEMBL document CHEMBL3576775 (Eur J Med Chem, 2015).

A word on the IC50: it is the concentration at which inhibition is half-maximal. Broadly, the Ki is the equilibrium dissociation constant of an inhibitor or competing ligand from its target. Usually inhibition in vivo stands for the change of the read-out against control, counted positive when it falls.

Calls of active or inactive are those of the source. The rule behind the calls is not given here.

Experiment [1] in a line: Inhibition of soyabean 5-LOX using arachidonic acid as substrate by microplate scanning spectrophotometer analysis. Also noted: species or system Glycine max. The gist of the method:
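Soybean lipoxygenase in assay buffer was mixed with compound (DMSO solutions at 0.01 to 100 μM, 1:10 into enzyme solution). Reaction started with arachidonic acid; plate shaken 5 min, chromogen added, shaken 5 min, read at 490 nm. Blanks and positive controls included. Duplicates, deviation <5%, averaged; percent inhibition calculated from activity.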

In experiment [2] the target is T1, Prostaglandin G/H synthase 1 (Ovis aries, UniProt P05979).
T1 sequence (P05979 whole entry): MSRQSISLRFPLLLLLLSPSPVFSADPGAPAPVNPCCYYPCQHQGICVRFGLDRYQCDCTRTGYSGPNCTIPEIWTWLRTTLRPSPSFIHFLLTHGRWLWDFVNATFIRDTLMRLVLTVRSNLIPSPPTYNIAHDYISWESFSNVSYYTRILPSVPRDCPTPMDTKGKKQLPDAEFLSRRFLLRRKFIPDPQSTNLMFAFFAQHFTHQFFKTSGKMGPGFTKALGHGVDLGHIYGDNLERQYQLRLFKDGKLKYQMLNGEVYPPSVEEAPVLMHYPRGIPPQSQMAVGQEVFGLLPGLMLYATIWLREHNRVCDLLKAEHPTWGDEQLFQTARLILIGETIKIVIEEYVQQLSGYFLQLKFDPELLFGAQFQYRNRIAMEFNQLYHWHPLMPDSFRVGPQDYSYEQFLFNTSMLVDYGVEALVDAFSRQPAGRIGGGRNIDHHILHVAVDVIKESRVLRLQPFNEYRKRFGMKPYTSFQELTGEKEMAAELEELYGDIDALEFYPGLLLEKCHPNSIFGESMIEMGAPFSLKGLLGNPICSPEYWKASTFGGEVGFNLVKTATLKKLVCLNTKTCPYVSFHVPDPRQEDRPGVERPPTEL
Description: Inhibition of ovine COX-1 assessed as PGF2alpha formation using arachidonic acid as substrate pretreated with compound for 20 mins prior to substrate addition by spectrophotometric analysis.

A short description of experiment [3]: Competitive inhibition of soyabean 5-LOX by UV-Visible spectrophotometry. Also noted: species or system Glycine max.
Experiment [4] deals with T2, Prostaglandin G/H synthase 2 (Homo sapiens, UniProt P35354).
T2 sequence (P35354 whole entry): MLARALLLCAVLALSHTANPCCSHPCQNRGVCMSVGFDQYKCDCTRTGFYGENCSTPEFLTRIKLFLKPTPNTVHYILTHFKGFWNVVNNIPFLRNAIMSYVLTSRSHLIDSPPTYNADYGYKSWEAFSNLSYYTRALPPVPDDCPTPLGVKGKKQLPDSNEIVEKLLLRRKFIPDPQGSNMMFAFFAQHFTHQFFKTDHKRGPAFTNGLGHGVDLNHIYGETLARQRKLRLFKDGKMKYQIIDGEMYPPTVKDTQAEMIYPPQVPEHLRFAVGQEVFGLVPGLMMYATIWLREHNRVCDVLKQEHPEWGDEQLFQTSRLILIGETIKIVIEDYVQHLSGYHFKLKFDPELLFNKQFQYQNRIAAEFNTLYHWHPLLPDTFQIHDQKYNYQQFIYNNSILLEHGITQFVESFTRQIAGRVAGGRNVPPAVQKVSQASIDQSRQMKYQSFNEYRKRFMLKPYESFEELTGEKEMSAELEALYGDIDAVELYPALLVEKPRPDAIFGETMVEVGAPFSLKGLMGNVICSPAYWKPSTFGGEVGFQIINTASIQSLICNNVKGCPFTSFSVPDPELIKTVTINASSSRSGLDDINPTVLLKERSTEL
Description: Competitive inhibition of human recombinant COX-2 by UV-Visible spectrophotometry. The gist of the method:
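Double reciprocal plot from UV-vis absorbance change at the maximum. Arachidonic acid in HEPES:DMSO (1:1) added in 5 µl increments (each giving 50 µM final) to a fixed enzyme concentration. Repeated with inhibitor at fixed 10 µM and 20 µM. Type of inhibition taken from where the extrapolated trails meet; also from IC50 versus Ki comparison.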

Experiment [5] concerns Glycine max.
Experiment [6] has as its target T3, Prostaglandin G/H synthase 2 (Homo sapiens) (UniProt P35354).
T3 sequence (whole entry): T2 sequence (P35354 whole entry)

The subject of experiment [7] is Mus musculus. Nature of the experiment: Anti-inflammatory activity against Swiss albino mouse assessed as reduction in paw thickness at 10 mg/kg, ip administered 30 mins prior to dextran injection measured after 4 hrs by vernier calliper analysis relative to control. It counts as functional. The gist of the method: (§1)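 Swiss albino mice, 5 per group. […] Paw thickness measured by vernier calipers at 1, 2, 3, 4, 6 and 24 h. Reduction expressed relative to control; mean ± SEM.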

For experiment [8], the system named is Mus musculus. Description: Anti-hyperalgesic activity against Swiss albino mouse assessed as reduction in paw lickings at 10 mg/kg, ip administered 30 mins prior to capsaicin injection relative to control. It counts as functional. The gist of the method:
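Swiss albino mice, 5 per group; compound given i.p. 30 min before 20 μL capsaicin injected into plantar surface of right hind paw. […] Paw lickings and twitchings counted over 10 min after capsaicin as hyperalgesia indicator; mean ± SEM, one-way ANOVA with Tukey's test versus control.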

In experiment [9] the test system is Mus musculus. Nature of the experiment: Anti-hyperalgesic activity against Swiss albino mouse assessed as reduction in paw lickings at 5 mg/kg, ip administered 30 mins prior to capsaicin injection relative to control. Type of experiment: functional.
Experiment [10] relates to Glycine max. Nature of the experiment: Competitive inhibition of soyabean 5-LOX using arachidonic acid as substrate by double reciprocal plot analysis. The gist of the method:
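Arachidonic acid in HEPES:DMSO (1:1) at 2 mM, added in 5 μL increments (50 μM final each) to fixed enzyme. Change in substrate absorbance at maxima plotted double-reciprocally, without inhibitor and with 10 μM or 20 μM inhibitor; intersection of the extrapolated lines indicates inhibition type.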

The test system of experiment [11] is Mus musculus. Description: Anti-inflammatory activity against Swiss albino mouse assessed as reduction in paw thickness at 5 mg/kg, ip administered 30 mins prior to dextran injection measured after 4 hrs by vernier calliper analysis relative to control. It counts as functional. The essentials:
as §1

In experiment [12] the test system is Mus musculus. Nature of the experiment: Anti-hyperalgesic activity against Swiss albino mouse assessed as reduction in paw lickings at 5 mg/kg, ip administered 30 mins prior to capsaicin injection and 30 mins after 200 ug misoprostol injection. Type of experiment: functional, organism-based. The essentials: (§2)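 Mice (5 per group, 7 groups), all treatments i.p. Misoprostol (200 μg) or substance P (10 μg) given 30 min before test compound (5 mg Kg⁻¹); capsaicin (20 μL) injected into right hind paw plantar surface 30 min later. Controls received normal saline. Paw lickings counted over 10 min after capsaicin.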

Experiment [13] relates to Mus musculus. Description: Anti-hyperalgesic activity against Swiss albino mouse assessed as reduction in paw lickings at 5 mg/kg, ip administered 30 mins prior to capsaicin injection and 30 mins after 10 ug substance-P injection. It counts as functional, organism-based. The essentials:
as §2

Take `COC(=O)[C@@H](Cc1c[nH]c2ccccc12)NC(=O)CNC(=O)C(=O)c1cn(S(=O)(=O)c2ccc(C)cc2)c2ccccc12`: the values for the IC50 in [1] and in experiment [2] were 12200 nM and 65500 nM, respectively.
On the same counts, the results for `COC(=O)CNC(=O)[C@@H](Cc1c[nH]c2ccccc12)NC(=O)C(=O)c1cn(S(=O)(=O)c2ccc(C)cc2)c2ccccc12` are 8380 nM and 71300 nM.
On the same counts, the results for `Cc1ccc(S(=O)(=O)n2cc(C(=O)C(=O)NCC(=O)O)c3ccccc32)cc1` are 8.6 nM and 90100 nM.
With `COC(=O)CNC(=O)CNC(=O)C(=O)c1cn(S(=O)(=O)c2ccc(C)cc2)c2ccccc12`, the half-inhibitory concentration (IC50) is 100 nM in experiment [1] and 104000 nM in experiment [2]. For the same compound, the Ki in [3] came to 97 nM; in experiment [4] it was 4660 nM. For the same compound, the Ka is 2.08 ×10⁵ /M in the experiment on Glycine max [5] and 1.81 ×10² /M in experiment [6].
Take `O=C(O)Cc1ccccc1Nc1c(Cl)cccc1Cl` [DICLOFENAC]: the inhibition in vivo at 10 mg/kg in the experiment with Mus musculus [7] was 42%; in the experiment with Mus musculus [8], 90%.
For `Cc1ccc(S(=O)(=O)n2cc(C(=O)C(=O)N[C@H](Cc3c[nH]c4ccccc34)C(=O)NCC(=O)O)c3ccccc32)cc1`, the values for the IC50 in experiment [1] and in experiment [2] were 5610 nM and above 100000 nM, respectively.
In the same order, the values of `Cc1ccc(S(=O)(=O)n2cc(C(=O)C(=O)NCC(=O)N[C@H](Cc3c[nH]c4ccccc34)C(=O)O)c3ccccc32)cc1` are 15200 nM and 98300 nM.
Regarding `COC(=O)CC[C@@H](NC(=O)[C@@H](Cc1cnc[nH]1)NC(=O)C(=O)c1cn(S(=O)(=O)c2ccc(C)cc2)c2ccccc12)C(=O)OC`, the IC50 is 3700 nM in [1] and 20200 nM in experiment [2].
`Cc1ccc(S(=O)(=O)n2cc(C(=O)C(=O)NCC(=O)N[C@@H](Cc3c[nH]c4ccccc34)C(=O)O)c3ccccc32)cc1`: in the experiment on Mus musculus [9], the inhibition in vivo at 5 mg/kg was 88%. Moreover, the inhibition in vivo at 10 mg/kg in the experiment with Mus musculus [8] is 96%. The half-maximal inhibitory concentration (IC50) was 4 nM in experiment [1] and 43500 nM in experiment [2]. Moreover, the results for the inhibition constant Ki in experiment [3] and in experiment [4] were 64 nM and 5 nM, respectively. The inhibition result in the experiment on Glycine max [10] was “Active”. Also, the Ka in the experiment on Glycine max [5] was 2.06 ×10⁶ /M; in experiment [6], 3.25 ×10⁶ /M.
On to `Cc1ccc(S(=O)(=O)n2cc(C(=O)C(=O)N[C@H](Cc3cnc[nH]3)C(=O)N[C@H](CCC(=O)O)C(=O)O)c3ccccc32)cc1`, for which the IC50 was determined as 2330 nM in experiment [1] and 151000 nM in experiment [2].
On to `COC(=O)CC[C@H](NC(=O)[C@H](Cc1cnc[nH]1)NC(=O)C(=O)c1cn(S(=O)(=O)c2ccc(C)cc2)c2ccccc12)C(=O)OC`, for which the half-inhibitory concentration (IC50) in [1] came out at 600 nM; in experiment [2] it was 76500 nM. Also, the Ki came to 356 nM in [3] and 983 nM in experiment [4]. For the same compound, the Ka was 3.02 ×10⁵ /M in the experiment on Glycine max [5] and 4.43 ×10⁴ /M in experiment [6].
In the case of `Cc1ccc(S(=O)(=O)n2cc(C(=O)C(=O)N[C@@H](Cc3cnc[nH]3)C(=O)O)c3ccccc32)cc1`, the figures for the IC50 in experiment [1] and in [2] were 2800 nM and above 100000 nM, respectively.
The compound `CC(C)(C)Sc1c(CC(C)(C)C(=O)O)n(Cc2ccc(Cl)cc2)c2ccc(OCc3ccc4ccccc4n3)cc12` [QUIFLAPON] returned a 50% inhibitory concentration (IC50) in experiment [1] of 1600 nM.
Turning to `Cc1ccc(S(=O)(=O)n2cc(C(=O)C(=O)NCC(=O)NCC(=O)O)c3ccccc32)cc1`, in the experiment on Mus musculus [9], the inhibition in vivo at 5 mg/kg came to 90%. Moreover, the IC50 in experiment [1] was 5 nM; in [2] it was above 100000 nM. Besides, the results for the Ki in [3] and in [4] were 232 nM and 3120 nM, respectively. The inhibition entry with Glycine max [10] was “Active”. Also, the Ka in the experiment on Glycine max [5] was found to be 2.99 ×10⁵ /M; in [6], 1.9 ×10³ /M.
In the case of `COC(=O)CNC(=O)[C@H](Cc1c[nH]c2ccccc12)NC(=O)C(=O)c1cn(S(=O)(=O)c2ccc(C)cc2)c2ccccc12`, the half-maximal inhibitory concentration (IC50) in experiment [1] was determined as 800 nM; in experiment [2], 9890 nM. Further, the results for the inhibition constant (Ki) in [3] and in [4] were 946 nM and 2900 nM, respectively. Besides, the Ka was found to be 5.6 ×10⁴ /M with Glycine max [5] and 7.91 ×10³ /M in experiment [6].
Consider `COC(=O)[C@H](Cc1c[nH]c2ccccc12)NC(=O)CNC(=O)C(=O)c1cn(S(=O)(=O)c2ccc(C)cc2)c2ccccc12`, for which the values for the IC50 in experiment [1] and in [2] were 1000 nM and 90900 nM, respectively. Further, the inhibition constant Ki turned out to be 753 nM in experiment [3] and 1340 nM in [4]. Moreover, the results for the Ka (with Glycine max [5]; in [6]) were 7.7 ×10⁴ /M and 9.87 ×10³ /M, respectively.
In the case of `Cc1ccc(S(=O)(=O)n2cc(C(=O)C(=O)N[C@@H](Cc3cnc[nH]3)C(=O)N[C@@H](CCC(=O)O)C(=O)O)c3ccccc32)cc1`, the inhibition in vivo at 5 mg/kg turned out to be 45% in the experiment on Mus musculus [11] and 95% in the experiment with Mus musculus [9]. In the experiment on Mus musculus [7], the inhibition in vivo at 10 mg/kg worked out at 48%. The figures for the IC50 in experiment [1] and in experiment [2] were 80 nM and 12900 nM, respectively. Also, the Ki in experiment [3] is 536 nM; in experiment [4], 12 nM. Moreover, the inhibition entry in the experiment on Glycine max [10] and in the experiment on Mus musculus [12] was “Active” each time. Besides, in the experiment with Mus musculus [13], the inhibition entry was “inactive”. Besides, the Ka in the experiment on Glycine max [5] worked out at 1.99 ×10⁵ /M; in experiment [6], 7.76 ×10⁵ /M.
With `Cc1ccc(S(=O)(=O)n2cc(C(=O)C(=O)N[C@@H](Cc3c[nH]c4ccccc34)C(=O)O)c3ccccc32)cc1`, the half-inhibitory concentration (IC50) in experiment [1] amounted to 10 nM; in experiment [2], 87200 nM.
As for `NS(=O)(=O)c1ccc(-n2nc(C(F)(F)F)cc2-c2ccc(Br)cc2)cc1`, the IC50 in [2] turned out to be 13000 nM.
